The list is not random: actives were taken first. Their share in the collection is about 2.8%.
SIRT5 inh = blocks human SIRT5 desuccinylation of peptide; Purified SirT5, succinyl-peptide AMC, trypsin-coupled fluorescence; inhibition, % at 15 µM; 330,000 compounds, 1.1% hits; in the data active means inhibition above about 15%; inconclusive means no clear call, values can overlap the other calls
Target sequence (Q9NXA8 whole entry, looked up): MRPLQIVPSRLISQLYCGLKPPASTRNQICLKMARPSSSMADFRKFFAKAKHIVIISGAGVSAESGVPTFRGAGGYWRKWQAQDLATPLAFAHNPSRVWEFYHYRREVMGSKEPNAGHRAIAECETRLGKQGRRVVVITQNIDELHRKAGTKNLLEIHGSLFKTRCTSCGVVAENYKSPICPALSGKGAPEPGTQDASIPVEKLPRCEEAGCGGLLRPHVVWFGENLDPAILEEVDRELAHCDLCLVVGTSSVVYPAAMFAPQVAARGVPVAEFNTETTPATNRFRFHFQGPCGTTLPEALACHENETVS
DENV2 CPE rescue = DENV2-induced cell death inhibition; AID 651640; 350,000 compounds, 1.7% hits; CPE inhibition, % at 9.99 µM; DENV2-infected cells, cytopathic effect rescue, plate reader; in the data active means CPE inhibition above about 20%, passing the limit was not always enough; inconclusive means no clear call, values can overlap the other calls; tested in BHK-21 cells;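 further: 0% = median of neutral control wells and 100% = median of positive control wells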
E-sel inducer = E-selectin induction on HUVECs; P16581; HUVEC E-selectin immunofluorescence imaging; normalized: neutral wells 0, TNF-alpha wells 100; activation, % at 7.58 µM; 260,000 compounds, 0.37% hits;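 active means mean E-selectin-positive cell signal at least 10% of the positive control, reached in at least 60% of replicates, without over 20% cell loss; inconclusive means no rule given, readout overlaps actives, possibly toxicity-flagged; inactive means the rest, including those meeting only one limit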
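Test system – human umbilical vein endothelial cells (HUVEC), E-selectin induction · Input – 3,000 HUVEC seeded per well · Buffer or medium – EGM-2, gelatin · Compound dosing – single-point compound dose · Detection – immunofluorescence imaging · Measure – percent E-selectin-positive cells · Controls – TNF-alpha high, DMSO low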
Numbers without * were called inactive; ! = a repeat was not active.

Results for CCCNC(=O)[C@@H]1N[C@@H]2c3ccc(C4=CCCC4)c(=O)n3C[C@@H]2[C@H]1CO ?
SIRT5 inh: 3.6; DENV2 CPE rescue: -9.5; E-sel inducer: -0.1

Results for COc1ccc(NC(=O)Nc2ccc3c(c2)C(=O)N([C@@H](C)CO)C[C@@H](C)[C@H](CN(C)C(=O)C2CCCCC2)OCCCC[C@@H](C)O3)cc1 ?
SIRT5 inh: 0.6; DENV2 CPE rescue: 21.8*; E-sel inducer: 0.3

How did Cc1cc(OCC(O)CNC(C)(C)C)ccc1Cl (stereo unspecified) do in these assays?
SIRT5 inh: 20.6*; DENV2 CPE rescue: -4.9

How did CCCN1C[C@@H](C)[C@@H](OC)CN(C)C(=O)c2ccc(NC(=O)CC)cc2OC[C@@H]1C do in these assays?
E-sel inducer: -0.2

Results for C/C=C/c1ccc([C@H]2[C@@H](CO)N(CC3CC3)[C@H]2CNS(C)(=O)=O)cc1 ?
DENV2 CPE rescue: 0.2; E-sel inducer: -0.3

Results for C[C@H](CO)N1C[C@H](C)[C@@H](CN(C)S(=O)(=O)c2cn(C)cn2)Oc2c(NS(=O)(=O)c3ccccc3)cccc2C1=O ?
SIRT5 inh: -7.8; DENV2 CPE rescue: 23.1*!; E-sel inducer: 2.3

Results for O=[N+]([O-])c1ccccc1N=Nc1ccc(O)cc1O ?
DENV2 CPE rescue: -5.5; E-sel inducer: 1.0

Results for C[C@H](CO)N1C[C@H](C)[C@H](CN(C)Cc2ccc3c(c2)OCO3)Oc2ccc(NS(=O)(=O)c3ccc(Cl)cc3)cc2CC1=O ?
SIRT5 inh: 3.4; DENV2 CPE rescue: -4.6; E-sel inducer: -0.1

Results for CN1C(=O)c2cc(NC(=O)NC3CCCC3)ccc2OC[C@H]2O[C@H](CC(=O)NC3CCC3)CC[C@@H]21 ?
SIRT5 inh: -5.9; DENV2 CPE rescue: 61.4*; E-sel inducer: -0.1

Results for C[C@@H]1CN([C@H](C)CO)C(=O)Cc2cc(NC(=O)Nc3ccc(C(F)(F)F)cc3)ccc2O[C@H]1CN(C)Cc1ccc(Oc2ccccc2)cc1 ?
DENV2 CPE rescue: 2.8; E-sel inducer: 445.6*

Results for C[C@H](CO)N1C[C@H](C)[C@@H](CN(C)Cc2ccccc2)Oc2ccc(NS(=O)(=O)c3ccc(F)cc3)cc2C1=O ?
SIRT5 inh: -1.4; DENV2 CPE rescue: -5.4; E-sel inducer: -0.1

What do the screens show for `C[C@@H]1CN([C@@H](C)CO)C(=O)c2cc(NC(=O)Nc3ccc(C(F)(F)F)cc3)ccc2O[C@H]1CN(C)Cc1ccccc1`?
SIRT5 inh: 7.3; DENV2 CPE rescue: 5.5; E-sel inducer: 1.0

How did C[C@@H]1CN([C@H](C)CO)S(=O)(=O)c2ccc(C#CCN(C)C)cc2O[C@@H]1CN(C)S(=O)(=O)c1cccc(F)c1 do in these assays?
E-sel inducer: 0.1

Results for O=C(C[C@H]1CC[C@@H]2[C@H](COC[C@H](O)CN2C(=O)Nc2ccc(Cl)c(Cl)c2)O1)NC1CCC1 ?
SIRT5 inh: -1.4; DENV2 CPE rescue: 2.5; E-sel inducer: 0.2

How did COc1ccc(S(=O)(=O)N[C@H]2C=C[C@H](CC(=O)N3CCC(Cc4ccccc4)CC3)O[C@@H]2CO)cc1 do in these assays?
SIRT5 inh: 6.7; DENV2 CPE rescue: inconclusive; E-sel inducer: 0.9

How did CC(=O)NC[C@@H]1[C@H](c2ccc(-c3ccccc3F)cc2)[C@H](CO)N1C(=O)C1CC1 do in these assays?
SIRT5 inh: 1.8; DENV2 CPE rescue: 0.0; E-sel inducer: 0.0

How did C[C@@H]1CCCCO[C@@H](CN(C)Cc2ccncc2)[C@@H](C)CN([C@@H](C)CO)C(=O)c2cc(NC(=O)Nc3ccccc3)ccc2O1 do in these assays?
SIRT5 inh: 0.4; DENV2 CPE rescue: 12.7; E-sel inducer: 0.0

What do the screens show for `COc1ccc(C#Cc2ccc([C@H]3[C@@H](CO)N4CCCCN(C(=O)c5ccncc5)C[C@@H]34)cc2)cc1`?
SIRT5 inh: 1.7; DENV2 CPE rescue: 59.1*; E-sel inducer: -0.2

How did C[C@@H]1CN([C@H](C)CO)C(=O)Cc2cc(NC(=O)Nc3cccc4ccccc34)ccc2O[C@@H]1CN(C)C(=O)Nc1ccc(C(F)(F)F)cc1 do in these assays?
SIRT5 inh: 0.3; DENV2 CPE rescue: inconclusive; E-sel inducer: 1.4

Results for O=C(C[C@@H]1C[C@H]2c3cc(NC(=O)NC4CCCC4)ccc3O[C@H]2[C@H](CO)O1)NCc1cccc(F)c1 ?
SIRT5 inh: -0.4; DENV2 CPE rescue: -2.4; E-sel inducer: 1.7

What do the screens show for `C[C@@H]1CCCCO[C@@H](CN(C)Cc2ccc(Cl)c(Cl)c2)[C@H](C)CN([C@@H](C)CO)C(=O)c2cc(NS(=O)(=O)c3cccs3)ccc2O1`?
SIRT5 inh: 25.1*; DENV2 CPE rescue: -32.0; E-sel inducer: -0.1

What do the screens show for `O=C(COC(=O)/C=C/c1ccccc1)Nc1cccnc1Cl`?
SIRT5 inh: 2.4; DENV2 CPE rescue: -5.4

What do the screens show for `CSCCC(NC(=O)COc1ccccc1)C(=O)NCCOc1ccc(C)cc1` (stereo unspecified)?
SIRT5 inh: -2.5; DENV2 CPE rescue: 3.7

Results for CNC[C@@H]1Oc2ncc(C#CC3CCCCC3)cc2C(=O)N([C@@H](C)CO)C[C@@H]1C ?
E-sel inducer: -0.3

How did O=C(COC(=O)c1ccc(F)cc1)Nc1ccc(Cl)cn1 do in these assays?
SIRT5 inh: -2.7; DENV2 CPE rescue: 1.2; E-sel inducer: 1.5

What do the screens show for `CCOC(=O)C1(Cc2cccc(OC)c2)CCN(Cc2cccnc2)CC1`?
SIRT5 inh: 0.1; DENV2 CPE rescue: 6.0; E-sel inducer: 5.6

How did COc1ccc(S(=O)(=O)Nc2ccc3c(c2)CC(=O)N([C@H](C)CO)C[C@@H](C)[C@@H](CN(C)Cc2ccc(C(=O)O)cc2)O3)cc1 do in these assays?
SIRT5 inh: -3.0; DENV2 CPE rescue: -7.3; E-sel inducer: -0.2

What do the screens show for `COc1ccccc1/C=C1\C(=O)Nc2ccccc21`?
SIRT5 inh: 15.5*; DENV2 CPE rescue: inconclusive

What do the screens show for `O=C(NCC(c1ccco1)N1CCN(c2ccccc2)CC1)C1CCCCC1` (stereo unspecified)?
SIRT5 inh: -2.2; DENV2 CPE rescue: 72.0*; E-sel inducer: -0.1

What do the screens show for `C[C@@H]1CCCCO[C@H](CN(C)C(=O)Nc2ccc(F)cc2)[C@H](C)CN([C@@H](C)CO)C(=O)c2cc(NS(=O)(=O)c3ccccc3)ccc2O1`?
SIRT5 inh: 11.0; DENV2 CPE rescue: 8.4; E-sel inducer: 0.0

How did CC(C)(C)c1ccc(C(=O)Nc2ccc3c(c2)C(=O)NC3=O)cc1 do in these assays?
SIRT5 inh: -9.1; DENV2 CPE rescue: 58.1*; E-sel inducer: 137.5*

How did CN(C)C(=O)[C@H]1[C@H](CO)[C@H]2Cn3c(ccc(-c4cccnc4)c3=O)[C@H]2N1Cc1ccccc1F do in these assays?
SIRT5 inh: 2.2; DENV2 CPE rescue: -5.6; E-sel inducer: 0.2

How did C[C@H]1CN([C@@H](C)CO)C(=O)Cc2cc(NC(=O)Nc3cccc4ccccc34)ccc2O[C@@H]1CN(C)C(=O)Nc1ccc(C(F)(F)F)cc1 do in these assays?
SIRT5 inh: 0.5; DENV2 CPE rescue: 0.4; E-sel inducer: 54.7*

What do the screens show for `CO[C@@H]1CN(C)C(=O)c2cc(NC(=O)c3cnccn3)ccc2OC[C@@H](C)NC[C@H]1C`?
SIRT5 inh: -0.5; DENV2 CPE rescue: 3.2; E-sel inducer: -0.1

How did Cc1noc(C)c1NC(=O)N[C@H]1CC[C@@H](CC(=O)N2CCCCC2)O[C@@H]1CO do in these assays?
SIRT5 inh: -0.2; DENV2 CPE rescue: -7.6; E-sel inducer: -0.2

Results for Cc1ccc(NC(=O)CSc2nccn2C)cc1F ?
SIRT5 inh: 1.1; DENV2 CPE rescue: 18.4; E-sel inducer: -0.4

What do the screens show for `COCC(=O)N1[C@H](CO)[C@H](c2ccccc2-c2cccc(F)c2)[C@@H]1C#N`?
SIRT5 inh: 7.2; DENV2 CPE rescue: 32.9*; E-sel inducer: 0.0

Results for O=C1NC(=S)S/C1=C/c1ccc(OC(=O)c2ccco2)cc1 ?
SIRT5 inh: 80.7*; DENV2 CPE rescue: -8.4
